These results are taken from ChEMBL document CHEMBL1127029, “Synthesis and evaluation of 2-pyridinone derivatives as specific HIV-1 reverse transcriptase inhibitors. 3. Pyridyl and phenyl analogs of 3-aminopyridin-2(1H)-one” (J Med Chem, 1993).

Structures can show the parent of a compound that is named as a salt.

One assay concerns MT4. The experiment in a line: Cell culture inhibitory concentration against spread of HIV-I infection in MT-4 cells was determined. The class given is functional. As to conditions: Homo sapiens, read-out: CIC95. An outline of the steps:
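Spread of HIV-1 infection in MT-4 cell culture; the read-out is HIV-1 p24 core antigen by ELISA. The value is the lowest concentration giving ≥95% inhibition of infection spread (CIC95).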
Take `CCc1cc(NCc2ccccc2OC)c(O)nc1C`: the IC95 worked out at 400 nM. For the compound `CCOCn1c(Sc2ccccc2)c(CC)c(=O)[nH]c1=O`, the IC95 was 100 nM. The same measure, in the same setting: with `CC(C)=CCN1Cc2cccc3[nH]c(=S)n(c23)C[C@@H]1C` the figure was 200 nM; with `CCc1cc(NCc2cc(C)c(C)cc2OC)c(O)nc1C`, 13 nM; with `CCc1cc(NCc2cc(C)c(C)nc2OC)c(O)nc1C`, 50 nM. Still for that read-out and setting: with `CCc1cc(NCc2cccnc2OC)c(O)nc1C` the figure was 800 nM; with `CCc1cc(NCc2nc(C)c(C)cc2OC)c(O)nc1C`, 100 nM. Still for that read-out and setting: under `CCc1cc(NCc2cc(CC)c(C)nc2OC)c(O)nc1C` stands 13 nM.

Regarding `CCNc1cccnc1N1CCN(C(=O)c2cc3cc(OC)ccc3[nH]2)CC1` [ATEVIRDINE MESYLATE], the IC95 is 1500 nM. Still for that read-out and setting: with `CCc1cc(NCc2nc3c(Cl)ccc(Cl)c3o2)c(O)nc1C` [L-697661] the figure was 50 nM; with `Cc1ccnc2c1NC(=O)c1cccnc1N2C1CC1` [NEVIRAPINE], 100 nM.

In another assay the target is Human immunodeficiency virus type 1 reverse transcriptase (Human immunodeficiency virus 1, UniProt Q72547). As to the kind of experiment: In vitro inhibitory concentration against HIV-1 reverse transcriptase using rC-dG template primer.
Settings: not given
`CCc1cc(CNc2cc(CC)c(C)nc2O)c(O)nc1C` displayed an IC50 of 91 nM. On the same count and under the same terms, under `CCc1cc(NCc2nc3c(cc2OC)CCCC3)c(O)nc1C` stands 47 nM; under `CCc1cc(NCc2nc3c(cc2OC)CCC3)c(O)nc1C`, 40 nM; under `CCc1cc(NCc2ccccc2[N+](=O)[O-])c(=O)[nH]c1C`, 530 nM. Still for that read-out and setting: under `CCc1cc(NCc2ccccc2COC)c(O)nc1C` stands 35500 nM; under `CCc1cc(NCc2ccccc2OC)c(O)nc1C`, 265 nM; under `CCc1cc(NCc2cc3c(cc2OC)CCC3)c(=O)[nH]c1C`, 40 nM. `CCc1cc(NCc2nc(CC)c(C)cc2OC)c(O)nc1C`: the IC50 is 70 nM. On the same count and under the same terms, with `CCc1cc(NCc2ncccc2OC)c(=O)[nH]c1C` the figure was 1550 nM. `CCOCn1c(Sc2ccccc2)c(CC)c(=O)[nH]c1=O` yielded a concentration for half-maximal inhibition (IC50) of 32 nM. As to `CC(C)=CCN1Cc2cccc3[nH]c(=S)n(c23)C[C@@H]1C`, inhibition was half-maximal at 70 nM (IC50). Against the preceding compound, the IC50 is about 2.2-fold higher.

Compound `CCc1cc(NCc2cnccc2OC)c(=O)[nH]c1C` gave an IC50 of 10000 nM. Still for that read-out and setting: with `CCc1ccc(OC)c(CNc2cc(CC)c(C)nc2O)c1` the figure was 32 nM; with `CCc1cc(CCc2cc(CC)c(C)nc2OC)c(O)nc1C`, 65 nM; with `CCc1ccc(CNc2cc(CC)c(C)nc2O)c(OC)c1`, 510 nM.

The compound `CCc1cc(NCc2ccccc2N)c(O)nc1C` registered an IC50 of 28000 nM. Same read-out and setting: with `CCc1cc(NCc2ccccc2C(F)(F)F)c(=O)[nH]c1C` the figure was 12500 nM; with `CCc1ccccc1CNc1cc(CC)c(C)[nH]c1=O`, 6900 nM. The same measure, in the same setting: under `CCc1cc(NCc2cc(C)c(C)cc2OC)c(O)nc1C` stands 8 nM; under `CCc1cc(CCc2nc3ccccc3o2)c(O)nc1C`, 20 nM. The same measure, in the same setting: under `CCc1cc(CNc2cc(CC)c(C)[nH]c2=O)c(OC)cc1C` stands 33 nM; under `CCc1cc(CCc2cc(CC)c(C)nc2O)c(O)nc1C`, 400 nM; under `CCc1cc(NCc2cc3c(nc2OC)CCCC3)c(O)nc1C`, 35 nM. With `CCc1cc(NCc2cc(C)c(C)nc2OC)c(O)nc1C`, half-maximal inhibition (IC50) required 9 nM. Against the preceding compound, the IC50 is about 3.9-fold lower. On the same count and under the same terms, under `CCc1cc(NCc2cccc(C)c2OC)c(O)nc1C` stands 3800 nM. The compound `CCc1cc(NCc2cc3ccccc3nc2OC)c(O)nc1C` displayed an IC50 of 34 nM. Take `CCc1cc(NCc2ccncc2OC)c(=O)[nH]c1C`: it took 110000 nM to reach half-maximal inhibition (IC50). Against the preceding compound, the IC50 is about 3200-fold higher. The same measure, in the same setting: under `CCOc1ccccc1CNc1cc(CC)c(C)nc1O` stands 350 nM; under `CCc1cc(NCc2ccccc2C#N)c(=O)[nH]c1C`, 790 nM; under `CCc1cc(NCc2ccccc2O)c(=O)[nH]c1C`, 4600 nM. On to `CCc1cc(NCc2cccnc2OC)c(O)nc1C`, for which it took 680 nM to reach half-maximal inhibition (IC50). Same read-out and setting: under `CCc1cc(NCc2nc(C)c(C)cc2OC)c(O)nc1C` stands 70 nM; under `CCc1cc(NCc2ccc(OC)cc2)c(O)nc1C`, 7500 nM. Compound `CCc1cc(NCc2ccccc2Cl)c(O)nc1C` came in with an IC50 of 1450 nM. Compared with the last compound, the IC50 is about 5.2-fold lower.

`CCc1cc(NCc2ccccc2C)c(O)nc1C`: the IC50 worked out at 2200 nM. As for `CCc1cc(NCc2cccc(OC)c2)c(=O)[nH]c1C`, it took 1250 nM to reach half-maximal inhibition (IC50). Same read-out and setting: with `CCc1cc(NCc2cc(CC)c(C)nc2OC)c(O)nc1C` the figure was 19 nM; with `CCc1cc(NCc2c(C)cccc2OC)c(=O)[nH]c1C`, 1300 nM. On the same count and under the same terms, with `CCc1cc(NCc2ccccc2F)c(O)nc1C` the figure was 1400 nM; with `CCc1cc(NCc2ccccc2SC)c(=O)[nH]c1C`, 1500 nM.

As for `CCc1cc(NCc2ccc(C)cc2OC)c(O)nc1C`, half-maximal inhibition (IC50) was put at 32 nM. Compared with the last compound, the IC50 is about 47-fold lower. The compound `CCc1cc(NCc2cc(C)ccc2OC)c(O)nc1C` returned an IC50 of 23 nM. This IC50 and that of the compound before are within 1.5-fold of each other.

Broadly, the IC50 is the concentration that inhibits the measured activity by half.
